Assay results reported in PMC10132129 (RSC Advances, 2023).
Where a name gives a salt, the structure may show the parent alone. Marks after values point to notes of the source that are not given here.

Key:
[1] = test system: streptozotocin-induced diabetic male rats; assay: Body weight and relative reproductive organ weight in diabetic rats; format: in vivo, albino rats; details: 5 mg kg^−1 b.w
How it was run: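 Male albino rats (190–200 g), fasted overnight, given STZ 55 mg kg−1 ip with 5% glucose to drink; FPG >250 mg dL−1 at 72 h defined diabetes. Body weight recorded weeks 0, 5, 9. Organs weighed post-mortem; relative weight = organ/body weight × 100.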

[2] = test system: streptozotocin-induced diabetic male rats; assay: Serum biochemical estimation in diabetic rats; format: in vivo, albino rats; details: for Fasting plasma glucose / Fasting plasma glucose % reduced / Serum insulin / Serum insulin % increased: 5 mg kg^−1 b.w
How it was run: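 STZ-diabetic male rats (55 mg kg−1 ip; FPG >250 mg dL−1) dosed orally 9 weeks in 0.5% Na-CMC; n = 6. Fasting retro-orbital blood taken under diethyl ether at weeks 0, 5, 9; serum spun 3500 rpm, 15 min. FPG by glucometer; ALT, AST, ALP, creatinine by commercial kits. Mean ± SD; one-way ANOVA with Tukey test.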

[3] = test system: streptozotocin-induced diabetic male rats; assay: Copulatory; format: in vivo, albino rats; details: 5 mg kg^−1 b.w; day 63
How it was run: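 STZ-diabetic males dosed orally for 9 weeks; tested on day 63. Females were ovariectomized and primed sc with 3-benzoyloxy-17b-estrol 48 h before and progesterone 500 μg 4 h before testing. Males adapted 10 min under dim red light, then paired 1:1. Mount, intromission and ejaculation latencies/frequencies and post-ejaculatory interval recorded; n = 6.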

[4] = test system: streptozotocin-induced diabetic male rats; assay: Mating test; format: in vivo, albino rats; details: 5 mg kg^−1 b.w
How it was run: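 In week 8, each treated diabetic male was housed 5 days with two virgin females. Daily vaginal smears checked for sperm. Sperm-positive females were kept 10 days, then euthanised (diethyl ether overdose) to count fetuses and corpora lutea. Mating success = females mated / females paired; male fertility = fetuses / corpora lutea.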

[5] = test system: streptozotocin-induced diabetic male rats; assay: Epididymal sperm characteristics; format: in vivo, albino rats; details: 5 mg kg^−1 b.w, 9 weeks
How it was run: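 After 9 weeks' oral dosing of STZ-diabetic rats, cauda epididymal semen was diluted with normal saline in a red-cell pipette (0.5 to 101 mark). Count in Neubauer chamber at ×40, expressed as million cells per mL. Viability by eosin–nigrosin mixed 1:1 for 5 min, ~200 cells scored; unstained cells counted as live. Smears air-dried for morphology; n = 6.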

[6] = test system: streptozotocin-induced diabetic male rats; assay: Histopathological examination of testes; format: in vivo, albino rats; details: 9 weeks
How it was run: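 Testes from 9-week-dosed diabetic rats fixed in 10% formalin, paraffin-embedded, cut at 5 μm and H&E-stained; examined at ×400. Tubule diameter and epithelial height measured on 20 near-circular seminiferous tubule cross-sections from three slides (lower, middle, upper testis). n = 6; mean ± SD.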

[7] = biological target: human PDE5A (Homo sapiens, UniProt O76074); assay: In vitro PDE5 inhibitory activity; format: biochemical; details: read-out: % Inhibition of PDE5
[8] = ABTS^+· radical scavenging assay; format: biochemical; details: read-out: IC50 against ABTS^+· free radical
How it was run: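 Radical-scavenging assay: test compound at 25–100 μg mL−1 mixed with ABTS+· solution and incubated 37 °C, 6 min. Absorbance read at 750 nm against blank. Ascorbic acid was the standard. Triplicate runs; IC50 reported.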

[9] = 9 weeks treatment, vs diabetic control

SMILES: CCCc1nn(C)c2c(=O)[nH]c(-c3cc(S(=O)(=O)N4CCN(C)CC4)ccc3OCC)nc12 [Sildenafil citrate]
- Body weight ([1]; 9 weeks): 179.50 ± 5.05 g
- Body weight % changed ([1]; 9 weeks): −10.32 ± 3.18%
- Body weight ([1]; 0 week): 200.33 ± 6.68 g
- Body weight ([1]; 5 weeks): 170.83 ± 6.79 g
- Body weight % changed ([1]; 5 weeks): −14.69 ± 3.27%
- Fasting plasma glucose ([2]; 9 weeks): 190.67 ± 5.79 mg/dL
- Fasting plasma glucose % reduced ([2]; 9 weeks): 45.28 ± 2.37%
- Serum insulin ([2]; 9 weeks): 6.82 ± 0.14 mIU L^−1
- Serum insulin % increased ([2]; 9 weeks): 99.58 ± 9.18%
- Fasting plasma glucose ([2]; 0 week): 348.67 ± 6.80^c mg dL^−1
- Serum insulin ([2]; 0 week): 3.43 ± 021^c mIU L^−1
- Fasting plasma glucose ([2]; 5 weeks): 219.17 ± 5.38 mg/dL
- Fasting plasma glucose % reduced ([2]; 5 weeks): 37.12 ± 2.15%
- Serum insulin ([2]; 5 weeks): 6.00 ± 0.29 mIU L^−1
- Serum insulin % increased ([2]; 5 weeks): 75.37 ± 3.54%
- Creatinine (Cr) level [2, 9]: remarkable reduction
- Total bilirubin (TBIL) level [2, 9]: remarkable reduction
- Total protein (TP) level [2, 9]: significant recovery
- Urea (U) level [2, 9]: remarkable reduction
- Ejaculatory latency [3]: 948.83 ± 32.29^a sec
- Intromission frequency [3]: 8.20 ± 0.55^by no.
- Intromission latency [3]: 805.33 ± 23.84^bx sec
- Mount frequency [3]: 578.50 ± 38.01^cy sec
- Mount latency [3]: 539.67 ± 27.06^x sec
- Post ejaculatory interval [3]: 1311.67 ± 95.19 s
- Male fertility [4]: 83.85 ± 3.98^z %
- Mating success [4]: 83.34%
- No. of corpora lutea/rat [4]: 12.40 ± 0.52
- No. of fetuses/rat [4]: 10.40 ± 0.70^z
- No. of females mated ([4]; of 12 females paired): 10
- No. of females pregnant ([4]; of 12 females paired): 10
- Detached head from sperm [5]: 9.67 ± 2.73^z %
- Sperm abnormalities [5]: 9.83 ± 0.75^ay %
- Sperm count [5]: 56.69 ± 1.37 million cells per mL
- Sperm count % reduced [5]: 24.24 ± 3.66%
- Sperm motility [5]: 68.67 ± 3.14^by %
- Sperm viability [5]: 68.17 ± 2.56^cz %
- Height of seminiferous epithelium ([6]; 5 mg kg^−1 b.w): 70.60 ± 3.10^z μm
- Mean seminiferous tubule diameter ([6]; 5 mg kg^−1 b.w): 217.00 ± 15.14^y μm
- Mean Johnson's score ([6]; 5 mg kg^−1 b.w, range 1–10): 9.30 ± 0.48^z
- Testicular histology (H&E) ([6]; oral treatment): marked development in the testicular structure
- inhibition at 2.5 µg/mL [7]: 48.1 ± 1.48%
- inhibition at 5 µg/mL [7]: 67.8 ± 1.21%
- inhibition at 7.5 µg/mL [7]: 84.1 ± 0.86%
- inhibition at 10 µg/mL [7]: 97.3 ± 1.64%

SMILES: O=C1O[C@H]([C@@H](O)CO)C(O)=C1O [ascorbic acid]
- IC50 [8]: 169 ± 12.9 µM
